Results of several laboratories.
Protocols differ between the studies behind these lines.
Target: Muscarinic acetylcholine receptor M5 (CHRM5, Homo sapiens, UniProt P08912)
Tested at: 10 µM
Sequence (P08912 1-532, as in one of the studies): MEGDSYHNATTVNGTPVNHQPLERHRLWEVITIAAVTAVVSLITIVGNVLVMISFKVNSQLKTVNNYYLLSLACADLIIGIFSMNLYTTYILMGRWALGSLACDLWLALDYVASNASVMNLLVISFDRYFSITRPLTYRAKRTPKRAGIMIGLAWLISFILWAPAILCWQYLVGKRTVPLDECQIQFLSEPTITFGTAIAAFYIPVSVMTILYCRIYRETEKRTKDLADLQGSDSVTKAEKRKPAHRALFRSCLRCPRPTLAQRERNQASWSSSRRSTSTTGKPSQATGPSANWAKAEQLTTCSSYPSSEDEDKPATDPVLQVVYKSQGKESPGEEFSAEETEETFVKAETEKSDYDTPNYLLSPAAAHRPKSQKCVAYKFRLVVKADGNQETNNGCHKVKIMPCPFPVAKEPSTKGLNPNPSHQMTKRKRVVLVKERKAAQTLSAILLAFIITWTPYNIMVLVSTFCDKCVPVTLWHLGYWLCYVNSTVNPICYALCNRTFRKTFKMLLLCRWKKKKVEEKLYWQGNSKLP

The inhibition of `CNC(=N)NCCC[C@H](NC(=O)[C@H](CC(C)C)NC(=O)NNC(=O)[C@H](Cc1ccccc1)NC(=O)[C@H](CO)NC(=O)[C@H](CC(N)=O)NC(=O)[C@@H](Cc1ccncc1)NC(=O)[C@H](N)Cc1ccc(O)cc1)C(=O)N[C@@H](Cc1ccccc1)C(N)=O` is reported as 14.9% (ligand displacement).
`N#Cc1cc(Cn2c(N3CCCC3)nc3ccccc32)ccc1F` gave an inhibition of 10.9% (ligand displacement).
The inhibition of `COc1cc(NC(C)=O)c(Cl)cc1C(=O)Nc1nccs1` is reported as -6.1% (cell-free assay).
For `CO[C@@H](C)c1c(Nc2ccc([C@H](N(C)C(=O)C3CCS(=O)(=O)CC3)C(F)(F)F)cc2)cnc2cc(Cl)nn12`, the inhibition was 14.6% (ligand displacement).
For `CCCNc1nc2ccccc2n1Cc1ccc(Cl)cc1`, the inhibition was 14.5% (ligand displacement).
For `O=C(c1ccc(Cl)cc1)N(Cc1ccccc1)C1CCCCC1`, the inhibition was -9.6% (cell-free assay).
`CN(C(=O)n1cnc(-c2ccc[n+]([O-])c2)c1)C1CCCCC1` gave an inhibition of 8.59% (cell-free assay).
The inhibition of `CCN(CC)c1ccc(C2Nc3ccc(C(=O)c4ccccc4)cc3NC3=C2C(=O)CC(C)(C)C3)cc1` (centres unmarked) is reported as 20% (ligand displacement, radioligand).
